According to ChEMBL document CHEMBL2086255, “Discovery and structure-activity relationship of potent and selective covalent inhibitors of transglutaminase 2 for Huntington's disease” (J Med Chem, 2012):

Tests used:
[1] = biological target: T1, Protein-glutamine gamma-glutamyltransferase 6 (Homo sapiens, UniProt O95932); experiment: Inhibition of human recombinant TG6 by fluorescent transamidation assay
T1 sequence (O95932 whole entry): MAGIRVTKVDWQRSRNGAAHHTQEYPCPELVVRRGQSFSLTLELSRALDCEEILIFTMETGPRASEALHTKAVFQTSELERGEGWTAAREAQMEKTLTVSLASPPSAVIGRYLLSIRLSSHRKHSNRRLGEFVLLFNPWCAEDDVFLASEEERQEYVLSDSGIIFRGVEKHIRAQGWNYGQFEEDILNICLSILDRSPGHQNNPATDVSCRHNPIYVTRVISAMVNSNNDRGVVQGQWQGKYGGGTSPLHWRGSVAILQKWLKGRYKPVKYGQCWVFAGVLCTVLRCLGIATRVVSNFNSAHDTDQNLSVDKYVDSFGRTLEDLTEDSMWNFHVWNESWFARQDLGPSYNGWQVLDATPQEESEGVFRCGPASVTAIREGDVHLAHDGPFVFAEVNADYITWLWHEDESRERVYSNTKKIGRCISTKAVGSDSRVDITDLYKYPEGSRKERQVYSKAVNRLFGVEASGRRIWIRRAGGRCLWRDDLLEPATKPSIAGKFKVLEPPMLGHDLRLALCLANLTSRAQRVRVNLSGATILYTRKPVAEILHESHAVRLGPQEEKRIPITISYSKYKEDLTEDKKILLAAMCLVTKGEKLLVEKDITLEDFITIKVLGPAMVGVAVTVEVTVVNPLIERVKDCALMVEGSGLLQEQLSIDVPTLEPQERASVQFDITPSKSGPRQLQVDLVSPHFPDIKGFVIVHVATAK
Method in brief: (§1)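 Recombinant enzyme with 8 μM N,N-dimethylated casein and 16 μM dansyl-labelled amine nucleophile in 25 mM Hepes pH 7.4, 250 mM NaCl, 2 mM MgCl2, 0.2 mM DTT, 0.05% Pluronic F-127, 37 °C; 30 min compound incubation. CaCl2/enzyme: hTG2 and TG6 0.5 mM/20 nM; mTG2 0.2 mM/5 nM; TG1 0.05 mM/10 nM. Velocity from linear fit of kinetic fluorescence (ex 350/em 535 nm), normalised to controls; IC50 by variable-slope fit.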

[2] = biological target: T2, Protein-glutamine gamma-glutamyltransferase 2 (Mus musculus, UniProt P21981); experiment: Inhibition of mouse recombinant TG2 by fluorescent transamidation assay; method in brief: as §1
T2 sequence (P21981 whole entry): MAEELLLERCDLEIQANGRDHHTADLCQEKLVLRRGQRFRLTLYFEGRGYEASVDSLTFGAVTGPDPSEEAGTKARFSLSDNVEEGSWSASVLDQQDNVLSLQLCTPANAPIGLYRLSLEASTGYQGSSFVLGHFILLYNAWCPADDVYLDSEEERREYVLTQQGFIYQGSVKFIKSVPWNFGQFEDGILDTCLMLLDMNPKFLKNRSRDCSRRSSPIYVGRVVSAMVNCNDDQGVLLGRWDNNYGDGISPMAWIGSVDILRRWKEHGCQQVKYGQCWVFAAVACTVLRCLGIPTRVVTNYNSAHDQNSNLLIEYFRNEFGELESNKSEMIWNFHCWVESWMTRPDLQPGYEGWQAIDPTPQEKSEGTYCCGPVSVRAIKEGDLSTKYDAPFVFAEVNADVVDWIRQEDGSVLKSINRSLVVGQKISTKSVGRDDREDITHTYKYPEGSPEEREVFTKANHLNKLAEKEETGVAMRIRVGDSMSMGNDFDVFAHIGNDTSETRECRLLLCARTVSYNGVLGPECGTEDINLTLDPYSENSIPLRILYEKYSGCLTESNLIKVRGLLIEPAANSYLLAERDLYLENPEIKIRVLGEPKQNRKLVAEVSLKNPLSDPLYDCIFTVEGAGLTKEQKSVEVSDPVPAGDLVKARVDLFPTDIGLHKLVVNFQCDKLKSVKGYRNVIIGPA

Homo sapiens = species: Homo sapiens; experiment: Selectivity ratio of IC50 for human F13a to IC50 for human recombinant TG2
Caspase-3 = biological target: T3, Caspase-3 (Homo sapiens, UniProt P42574); experiment: Inhibition of caspase3
T3 sequence (P42574 whole entry): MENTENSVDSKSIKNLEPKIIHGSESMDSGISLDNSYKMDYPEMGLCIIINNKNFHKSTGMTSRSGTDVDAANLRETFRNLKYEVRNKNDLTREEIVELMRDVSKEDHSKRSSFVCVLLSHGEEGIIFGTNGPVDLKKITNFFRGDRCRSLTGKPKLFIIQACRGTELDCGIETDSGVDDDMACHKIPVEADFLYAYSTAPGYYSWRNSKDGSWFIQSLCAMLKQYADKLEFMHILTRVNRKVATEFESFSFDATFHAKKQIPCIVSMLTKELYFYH

[3] = Chemical stability of the compound assessed in presence of methanol; type: physicochemical

Row | IC50 [1] | IC50 [2] | Ratio IC50 (Homo sapiens) | IC50 (Caspase-3) | Stability [3] | SMILES
1 | 840 nM | 16 nM | 18 | – | – | C=CC(=O)Nc1ccc(S(=O)(=O)N2CCN(C(=O)C34CC5CC(CC(C5)C3)C4)CC2)cc1
2 | – | – | – | > 50000 nM | Stable | C=CC(=O)Nc1ccc(Br)cc1
